iPSC survival up = enhancers of human iPSC single-cell survival; hiPSC single-cell survival, ATPlite luminescence; 100% = ROCK inhibitor wells, 0% = DMSO; survival enhancement, % at 20 µM; 360,000 compounds, 0.044% hits; in the data active = survival enhancement above about 18%;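 note: cells exposed to compounds for 16 hours before the ATP read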
APOBEC3A inh = human APOBEC3A DNA deaminase inhibition; inhibition, % at 20 µM; AID 493011; 330,000 compounds, 0.41% hits; P31941; recombinant A3A, FAM/TAMRA ssDNA deamination fluorescence;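 active = at least 40% inhibition at 20 µM here, with at most 30% in a related deaminase screen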;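 note: plate controls were A3A with DMSO for no effect and wells lacking A3A enzyme for full effect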
HKDC1 inhibitor = blocks human hexokinase HKDC1 activity; inhibition, % at 20 µM; Q2TB90; recombinant HKDC1, G6PDH/diaphorase resazurin coupled fluorescence; 340,000 compounds, 0.16% hits;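 active = inhibition above about 35% when tested at 20 µM, limit read from the data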;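 note: plate controls were DMSO wells with enzyme for no effect and DMSO wells lacking enzyme for full effect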
Target sequence (Q2TB90 whole entry, looked up): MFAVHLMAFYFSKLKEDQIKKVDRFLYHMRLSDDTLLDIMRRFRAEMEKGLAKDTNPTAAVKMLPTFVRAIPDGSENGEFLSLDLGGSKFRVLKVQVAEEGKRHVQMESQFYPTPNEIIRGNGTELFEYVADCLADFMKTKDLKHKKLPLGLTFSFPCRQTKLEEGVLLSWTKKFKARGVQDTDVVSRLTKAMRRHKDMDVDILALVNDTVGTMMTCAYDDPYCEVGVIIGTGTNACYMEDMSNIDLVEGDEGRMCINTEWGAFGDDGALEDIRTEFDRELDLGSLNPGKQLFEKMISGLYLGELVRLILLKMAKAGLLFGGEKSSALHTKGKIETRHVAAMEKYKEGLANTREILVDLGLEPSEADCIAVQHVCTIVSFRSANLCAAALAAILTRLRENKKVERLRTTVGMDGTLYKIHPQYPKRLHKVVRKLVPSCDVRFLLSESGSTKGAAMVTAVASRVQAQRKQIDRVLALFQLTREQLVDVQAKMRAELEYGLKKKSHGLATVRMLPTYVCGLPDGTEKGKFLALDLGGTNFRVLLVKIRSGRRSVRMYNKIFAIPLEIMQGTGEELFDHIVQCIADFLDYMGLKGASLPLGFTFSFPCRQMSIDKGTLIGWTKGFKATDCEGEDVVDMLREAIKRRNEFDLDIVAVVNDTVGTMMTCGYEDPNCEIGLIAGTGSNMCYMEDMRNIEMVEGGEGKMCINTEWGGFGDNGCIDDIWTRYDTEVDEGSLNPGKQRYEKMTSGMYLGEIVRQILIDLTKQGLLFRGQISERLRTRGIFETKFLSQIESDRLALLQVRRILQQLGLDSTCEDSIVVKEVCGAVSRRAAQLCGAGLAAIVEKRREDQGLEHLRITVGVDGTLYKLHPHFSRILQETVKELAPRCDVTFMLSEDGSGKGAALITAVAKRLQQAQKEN
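Test system: recombinant HKDC1 (HK5) hexokinase enzyme, produced in-house; Amount: enzyme 5 µg/mL final; Buffer or medium: Tris pH 8.0 buffer with MgCl2, Tween-20, BSA, BME; Reagent: glucose and ATP substrates; Doses: 20 µM test compound, 1% DMSO; Incubation: 90 min reaction incubation at room temperature, dark; Detection: resorufin fluorescence at 613 nm.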
A3G deaminase = APOBEC3G (human) deaminase inhibition | inhibition, % at 20 µM | recombinant A3G, ssDNA deamination FAM/TAMRA fluorescence | 330,000 compounds, 0.28% hits | AID 493012;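 active = inhibition of at least 40% at 20 µM, with no more than 30% in the related APOBEC3A deaminase screen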;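 note: plate controls were DMSO wells with A3G for no effect and wells lacking A3G enzyme for full effect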
PfGluPho inh = PfG6PD (Plasmodium falciparum) enzyme inhibition | PfGluPho enzyme, NADPH resazurin-diaphorase fluorescence | inhibition, % at 20 µM | 350,000 compounds, 0.78% hits;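 active = inhibition reaching at least a set limit at 20 µM in the primary screen, cut at about 59% in these data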;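 note: 0% = DMSO wells with substrate and 100% = DMSO wells lacking glucose-6-phosphate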
A3G conf = confirmation of human APOBEC3G DNA deaminase inhibitors. AID 493152. 890 compounds, 72% hits. recombinant A3G ssDNA deaminase, UDG/FAM-TAMRA fluorescence. shares compounds with A3G deaminase. inhibition, % at 20 µM;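 active = inhibition reaching a set limit in any replicate at 20 µM, the limit being 80% of the first screen's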
UDG ctr A3G = E. coli UDG inhibition in APOBEC3G counter-screen | shares compounds with A3G deaminase | UDG counterscreen, FAM/TAMRA oligo fluorescence | inhibition, % at 20 µM | 710 tested, under 10 active | AID 504715;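 active = compounds giving 40% or more inhibition at 20 µM in any one of the three replicates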;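 note: plate controls were DMSO wells with UDG and oligo for no effect and DMSO wells lacking both for full effect; inhibitors lower the FAM signal released by uracil excision and alkaline cleavage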
An asterisk follows results filed as active; nt = no result given; + = active, no number; ! = not active in a repeat. An excerpt weighted towards active compounds, which were near 1.4% of everything screened.

SMILES	iPSC survival up	APOBEC3A inh	HKDC1 inhibitor	A3G deaminase	PfGluPho inh	A3G conf	UDG ctr A3G
COc1ccc(OCC(=O)Nn2c(-c3ccc(OC)cc3)nc3ccccc3c2=O)cc1	-1	2	-4	3	-15	nt	nt
Cc1ccc(OC(=O)c2sc(Cl)nc2C)cc1C	-1	0	10	54*	-6	-1	-1
CCOc1ccc(S(=O)(=O)N2CCN(CCNS(=O)(=O)c3ccc(C)cc3)CC2)cc1	0	-2	-3	-9	6	nt	nt
COc1ccc(CN(CCNC(=O)CCCCC(=O)NCCN(Cc2ccc(OC)cc2)C(C)C)C(C)C)cc1	0	-3	-7	-6	-5	nt	nt
CC[C@@]1(C(=O)OC)N[C@H](CN(C)S(=O)(=O)c2ccc(C(C)(C)C)cc2)[C@@H]2C(=O)N(C)C(=O)[C@@H]21	-4	-2	-3	-4	8	nt	nt
O=C(O)C1CC(c2ccc(F)cc2)=NO1 (stereo not drawn)	-1	23	3	74*	-2	73*	3
N#Cc1c(N)sc(=S)c2c1CCCC2	-2	24	4	47*	44	25	nt
O=C(Cn1c(=O)oc2ccc(Cl)cc21)Nc1ccon1	0	-6	-5	-7	-6	nt	nt
S=c1[nH]nc(Nc2ccccc2Cl)s1	-1	-8	5	45*	31	66*	1
CC(=O)c1cnc2c(-c3ccccc3)c(-c3ccccc3)nn2c1C	0	-5	0	-1	-20	nt	nt
Cc1ccc(-c2n[nH]c(=S)n2C)cc1Cl	0	-14	-6	50*	22	61*	-3
Cc1c(N2C(=O)/C(=C\c3ccccc3O)SC2=S)c(=O)n(-c2ccccc2)n1C	-1	-2	-4	56*	40	75*	-1
COc1ccc(C2CC(O)(c3ccccc3)Oc3cc(OC)c(OC)c(OC)c32)cc1 (stereo not drawn)	2	0	16	-9	40	nt	nt
CN1/C(=C/C(=O)c2cccs2)Sc2ccccc21	-3	-2	nt	1	nt	nt	nt
C=C(C)Cn1c(-c2cccs2)n[nH]c1=S	0	2	-3	55*	33	55*	6
CCN1CCN(c2ccc(S(=O)(=O)N3CCOCC3)cc2NC(=O)CCC(C)C)CC1	0	4	-5	4	-11	nt	nt
COCCCC/C(=N\OCCN)c1ccc(C(F)(F)F)cc1	0	0	1	81*!	-21	-6	0
S=c1[nH]c2cc(Br)cnc2[nH]1	0	1	6	56*	33	68*	-4
O=C1NN=C(CSc2n[nH]c(=S)s2)CS1	7	1	8	67*	7	67*	2
COc1cccc(OCc2cc(/C=N/NC(=O)c3ccn[nH]3)ccc2OC)c1	-1	1	3	46*	12	1	nt
NC(=S)N=Nc1ccc(NN=C(N)N)cc1	0	6	5	45*	99*	46*	nt
O=C(O)c1cc2c(cn1)[nH]c1ccccc12	0	-2	2	-9	-5	nt	nt
CCOC(=O)c1ccc(-c2c(C)cc3oc(=O)cc(-c4ccccc4)c3c2C)cc1	1	4	25	84*	18	2	nt
COC(=O)CCC(=O)Nc1sc(C)c(C)c1C(N)=O	4	0	-13	57*	52	55*	-1
Nc1ncnc2c1ncn2[C@@H]1O[C@H](CNC(=O)[C@H]2CCC(=O)N2)[C@@H](O)[C@H]1O	5	2	-5	-3	-13	nt	nt
SMILES	iPSC survival up	APOBEC3A inh	HKDC1 inhibitor	A3G deaminase	PfGluPho inh	A3G conf	UDG ctr A3G
Cc1ccc2c(C)c(C(=O)N3CCC(C(N)=O)(N4CCCCC4)CC3)oc2c1C	3	nt	nt	nt	10	nt	nt
COc1cccc(C2CC(=O)N3CN(c4ccccc4F)CSC3=C2C#N)c1 (stereo not drawn)	-2	-2	7	57*	83*	31*	-2
CCn1c(-c2ccc(C)cc2)n[nH]c1=S	3	2	-3	51*	23	29	nt
O=[N+]([O-])c1cc(S(=O)(=O)Nc2ccccc2)ccc1N1CCN(c2ccc(O)cc2)CC1	-4	2	15	4	37	nt	nt
Cc1cccc(NC(=O)c2nc[nH]c2C(=O)N[C@@H](C)c2ccccc2)c1	1	-4	-4	-11	5	nt	nt
CC(CC(=O)N1CCN(S(=O)(=O)c2ccc(Cl)cc2)CC1)n1cncn1 (stereo not drawn)	0	-4	2	-7	14	nt	nt
CC1(C)O[C@@H]2[C@H](O1)[C@@H](COS(=O)(=O)O)O[C@H]2n1c(=S)[nH]c2c(=O)[nH]c(N)nc21	-1	-2	-8	49*	56	74*	-2
CCOC(=O)C1CCN(C(=O)C(C)Sc2ccc(Cl)cc2)CC1 (stereo not drawn)	3	-1	-2	-8	-24	nt	nt
COCCCNC(=O)CC1C[C@H](C(=O)N2CCOCC2)[C@@]2(CCC3CCCC3)c3[nH]c4ccc(OC)cc4c3CCN2C1=O (stereo partly drawn)	-2	7	11	7	10	nt	nt
O=C(Oc1ccccc1O)c1cccc2ccccc12	-2	4	nt	1	nt	nt	nt
CCc1noc(C)c1C(=O)N1CCN(S(=O)(=O)c2ccc(Cl)cc2)CC1	0	-2	-3	-6	9	nt	nt
CC(C)(C)n1nnnc1C(c1cccnc1)N(Cc1ccccc1)Cc1ccco1 (stereo not drawn)	-1	1	0	41*	-6	1	nt
Cn1c(-c2cc(Br)ccc2O)n[nH]c1=S	-1	-5	4	48*	27	83*	-5
S=c1nc(-c2ccccc2)n(-c2ccccc2)[nH]1	-1	-6	-2	48*	33	87*	-2
Cc1nnc(N=c2ssnc2Cl)o1	-3	3	-88	74*	116*	89*	-3
COc1ccc(N2C(=O)CC(Sc3ncn[nH]3)C2=O)c(OC)c1 (stereo not drawn)	0	-5	3	46*	-2	+	-2
S=c1[nH]nc(C2CCCCC2)n1/N=C/c1ccncc1	1	-3	-10	48*	24	68*	-4
C[C@@H]1CN([C@@H](C)CO)C(=O)CCCn2nncc2CO[C@H]1CN(C)S(=O)(=O)c1cccc(C#N)c1	2	nt	nt	nt	-4	nt	nt
COc1ccc(C)c2sc(N(CCCN(C)C)C(=O)c3ccc4c(c3)OCCO4)nc12	0	-1	3	-4	3	nt	nt
COCCn1c(SCC(=O)N2CCCc3ccccc32)nc2c(c1=O)SC(C)C2 (stereo not drawn)	-1	-1	1	82*	7	-4	0
O=C(CN1CCOCC1)OCCCc1ccccc1	0	-1	0	-1	0	nt	nt
FC(F)(F)c1ccc2c(c1)n(Cc1ccccc1)c1[n+]2CCCCC1	0	45	-2	65	1	nt	nt
CC(=O)Nc1ccc(SCCC2CCCCN2C)cc1 (stereo not drawn)	0	-4	-2	-9	-1	nt	nt
O=C1CC(c2ccc(O)c(O)c2)Oc2c1ccc(O)c2O (stereo not drawn)	-1	25	2	41*	29	55*	nt

Screening data: PubChem BioAssay, Sanford-Burnham Center for Chemical Genomics
